Reference: ChEMBL document CHEMBL4689842, “EUbOPEN Chemogenomics Library wave 1” (2021)

System: Fibroblast
Assay: Multiplex assay against human fibroblast
Type: toxicity, cell-based
Procedure, shortened: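 Live cells were stained at seeding with Hoechst33342, BioTracker Green Microtubule Cytoskeleton Dye, MitoTracker Red and Annexin V Alexa Fluor 680. Following compound addition, they were imaged on a CQ1 microscope at 37°C and 5% CO2 and gated by CellPathfinder machine learning into Hoechst high-intensity objects or normal cells, with normal cells split into healthy, pyknosed or fragmented nuclei and pyknosed cells into mitotic or apoptotic. Tubulin, mitochondrial-mass and membrane-permeability phenotypes are per cents of healthy-nucleus cells.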

[1] = 12 h, 1 µM, compound concentration 1 uM, replicate 1
[2] = 12 h, 1 µM, compound concentration 1 uM, replicate 2
[3] = 12 h, 10 µM, compound concentration 10 uM, replicate 1
[4] = 12 h, 10 µM, compound concentration 10 uM, replicate 2
[5] = 24 h, 1 µM, compound concentration 1 uM, replicate 1
[6] = 24 h, 1 µM, compound concentration 1 uM, replicate 2
[7] = 24 h, 10 µM, compound concentration 10 uM, replicate 1
[8] = 24 h, 10 µM, compound concentration 10 uM, replicate 2
[9] = 48 h, 1 µM, compound concentration 1 uM, replicate 1
[10] = 48 h, 1 µM, compound concentration 1 uM, replicate 2
[11] = 48 h, 10 µM, compound concentration 10 uM, replicate 1
[12] = 48 h, 10 µM, compound concentration 10 uM, replicate 2

CN1C(=O)[C@@H](NC(=O)c2cc3ccccc3[nH]2)N=C(c2ccccc2)c2ccccc21 [DEVAZEPIDE]
Population Apoptotic (%) [1]: 72% | Population Fragmented Nuclei (%) [1]: 21% | Population Healthy Nuclei (%) [1]: 36% | Population Hoechst High Intensity Objects (%) [1]: 13% | Population Membrane Permeable-Phenotype (%) [1]: 34% | Population Mitochondria Different-Phenotype (%) [1]: 3% | Population Mitotic Cells (%) [1]: 27% | Population Normal (%) [1]: 87% | Population Pyknosed Nuclei (%) [1]: 41% | Population Tubulin-Different-Phenotype (%) [1]: 56% | Total Cell Count [1]: 100 | Population Apoptotic (%) [2]: 33% | Population Fragmented Nuclei (%) [2]: 4% | Population Healthy Nuclei (%) [2]: 85% | Population Hoechst High Intensity Objects (%) [2]: 5% | Population Membrane Permeable-Phenotype (%) [2]: 9% | Population Mitochondria Different-Phenotype (%) [2]: 23% | Population Mitotic Cells (%) [2]: 66% | Population Normal (%) [2]: 94% | Population Pyknosed Nuclei (%) [2]: 9% | Population Tubulin-Different-Phenotype (%) [2]: 10% | Total Cell Count [2]: 68 | Population Apoptotic (%) [3]: 67% | Population Fragmented Nuclei (%) [3]: 18% | Population Healthy Nuclei (%) [3]: 48% | Population Hoechst High Intensity Objects (%) [3]: 16% | Population Membrane Permeable-Phenotype (%) [3]: 42% | Population Mitochondria Different-Phenotype (%) [3]: 15% | Population Mitotic Cells (%) [3]: 32% | Population Normal (%) [3]: 83% | Population Pyknosed Nuclei (%) [3]: 33% | Population Tubulin-Different-Phenotype (%) [3]: 68% | Total Cell Count [3]: 112 | Population Apoptotic (%) [4]: 33% | Population Fragmented Nuclei (%) [4]: 20% | Population Healthy Nuclei (%) [4]: 75% | Population Hoechst High Intensity Objects (%) [4]: 7% | Population Membrane Permeable-Phenotype (%) [4]: 37% | Population Mitochondria Different-Phenotype (%) [4]: 48% | Population Mitotic Cells (%) [4]: 66% | Population Normal (%) [4]: 92% | Population Pyknosed Nuclei (%) [4]: 5% | Population Tubulin-Different-Phenotype (%) [4]: 66% | Total Cell Count [4]: 65 | Population Apoptotic (%) [5]: 44% | Population Fragmented Nuclei (%) [5]: 25% | Population Healthy Nuclei (%) [5]: 46% | Population Hoechst High Intensity Objects (%) [5]: 13% | Population Membrane Permeable-Phenotype (%) [5]: 21% | Population Mitochondria Different-Phenotype (%) [5]: 14% | Population Mitotic Cells (%) [5]: 56% | Population Normal (%) [5]: 86% | Population Pyknosed Nuclei (%) [5]: 27% | Population Tubulin-Different-Phenotype (%) [5]: 73% | Total Cell Count [5]: 104 | Population Apoptotic (%) [6]: 37% | Population Fragmented Nuclei (%) [6]: 7% | Population Healthy Nuclei (%) [6]: 82% | Population Hoechst High Intensity Objects (%) [6]: 1% | Population Membrane Permeable-Phenotype (%) [6]: 3% | Population Mitochondria Different-Phenotype (%) [6]: 10% | Population Mitotic Cells (%) [6]: 62% | Population Normal (%) [6]: 98% | Population Pyknosed Nuclei (%) [6]: 10% | Population Tubulin-Different-Phenotype (%) [6]: 6% | Total Cell Count [6]: 79 | Population Apoptotic (%) [7]: 43% | Population Healthy Nuclei (%) [7]: 54% | Population Hoechst High Intensity Objects (%) [7]: 12% | Population Membrane Permeable-Phenotype (%) [7]: 34% | Population Mitochondria Different-Phenotype (%) [7]: 9% | Population Mitotic Cells (%) [7]: 56% | Population Normal (%) [7]: 87% | Population Pyknosed Nuclei (%) [7]: 16% | Population Tubulin-Different-Phenotype (%) [7]: 55% | Total Cell Count [7]: 108 | Population Apoptotic (%) [8]: 92% | Population Fragmented Nuclei (%) [8]: 28% | Population Healthy Nuclei (%) [8]: 49% | Population Hoechst High Intensity Objects (%) [8]: 7% | Population Membrane Permeable-Phenotype (%) [8]: 19% | Population Mitochondria Different-Phenotype (%) [8]: 45% | Population Mitotic Cells (%) [8]: 7% | Population Normal (%) [8]: 92% | Population Pyknosed Nuclei (%) [8]: 22% | Population Tubulin-Different-Phenotype (%) [8]: 51% | Total Cell Count [8]: 68 | Population Apoptotic (%) [9]: 53% | Population Fragmented Nuclei (%) [9]: 35% | Population Healthy Nuclei (%) [9]: 46% | Population Hoechst High Intensity Objects (%) [9]: 22% | Population Membrane Permeable-Phenotype (%) [9]: 36% | Population Mitochondria Different-Phenotype (%) [9]: 18% | Population Mitotic Cells (%) [9]: 46% | Population Normal (%) [9]: 77% | Population Pyknosed Nuclei (%) [9]: 18% | Population Tubulin-Different-Phenotype (%) [9]: 66% | Total Cell Count [9]: 92 | Population Apoptotic (%) [10]: 0% | Population Fragmented Nuclei (%) [10]: 19% | Population Healthy Nuclei (%) [10]: 79% | Population Hoechst High Intensity Objects (%) [10]: 7% | Population Membrane Permeable-Phenotype (%) [10]: 14% | Population Mitochondria Different-Phenotype (%) [10]: 3% | Population Mitotic Cells (%) [10]: 100% | Population Normal (%) [10]: 92% | Population Pyknosed Nuclei (%) [10]: 0% | Population Tubulin-Different-Phenotype (%) [10]: 54% | Total Cell Count [10]: 127 | Population Apoptotic (%) [11]: 66% | Population Fragmented Nuclei (%) [11]: 44% | Population Healthy Nuclei (%) [11]: 42% | Population Hoechst High Intensity Objects (%) [11]: 12% | Population Membrane Permeable-Phenotype (%) [11]: 22% | Population Mitochondria Different-Phenotype (%) [11]: 12% | Population Mitotic Cells (%) [11]: 33% | Population Normal (%) [11]: 87% | Population Pyknosed Nuclei (%) [11]: 12% | Population Tubulin-Different-Phenotype (%) [11]: 57% | Total Cell Count [11]: 107 | Population Apoptotic (%) [12]: 100% | Population Fragmented Nuclei (%) [12]: 37% | Population Healthy Nuclei (%) [12]: 61% | Population Hoechst High Intensity Objects (%) [12]: 8% | Population Membrane Permeable-Phenotype (%) [12]: 29% | Population Mitochondria Different-Phenotype (%) [12]: 11% | Population Mitotic Cells (%) [12]: 0% | Population Normal (%) [12]: 91% | Population Pyknosed Nuclei (%) [12]: 1% | Population Tubulin-Different-Phenotype (%) [12]: 61% | Total Cell Count [12]: 96
